Columns and labels:
[1] = Effect on placental diamine oxidase (0.1 uM) after 30 min of incubation at pH 7.2; set-up: species or system Homo sapiens; details: read-out: I50
Summary of the method: (§1)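 Purified human placental diamine oxidase at 0.1 µM in 0.1 M phosphate buffer, pH 7.2, at 37 °C. Inhibitor added at zero time. After preincubation, saturating 3 mM p-[(dimethylamino)methyl]benzylamine added. Product aldehyde followed at 250 nm (E = 10.400 M-1 cm-1). I50 is the concentration giving 50% loss of activity. Two experiments in duplicate.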

Rattus norvegicus [2] = species on record: Rattus norvegicus; test: Brain mitochondrial activity measured at 120 min of incubation at 100 uM concentration; assay type: functional
Summary of the method: (§2)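 Rat brain mitochondria isolated by differential centrifugation of homogenates in 0.25 M sucrose, pH 7.4, then suspended in 0.1 M phosphate buffer, pH 7.2, at 37 °C. Inhibitor added at zero time, then saturating 1 mM kynuramine added after the incubation period. MAO activity read fluorimetrically. Percent inhibition reported from three experiments in duplicate.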

[3] = Effect on placental diamine oxidase (0.1 uM) after 0 min of incubation at pH 7.2; set-up: species or system Homo sapiens; details: read-out: I50; summary of the method: as §1
Rattus norvegicus [4] = species on record: Rattus norvegicus; test: Brain mitochondrial activity measured at 120 min of incubation at 10 uM concentration; assay type: functional; summary of the method: as §2
Rattus norvegicus [5] = species on record: Rattus norvegicus; test: Brain mitochondrial activity measured at 0 min of incubation at 100 uM concentration; assay type: functional; summary of the method: as §2
Rattus norvegicus [6] = species on record: Rattus norvegicus; test: Brain mitochondrial activity measured at 0 min of incubation at 1 uM concentration; assay type: functional; summary of the method: as §2
[7] = Ki value measured for the inhibition of human placenta diamine oxidase
Summary of the method: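 Human placental diamine oxidase, 47 µg/mL (0.2 µM), in 0.1 M phosphate buffer, pH 7.2, with no preincubation. […] oxidation followed at 250 nm at 37 °C. Apparent Ki estimated from Dixon plots.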

Rattus norvegicus [8] = species on record: Rattus norvegicus; test: Brain mitochondrial activity measured at 120 min of incubation at 1 uM concentration; assay type: functional; summary of the method: as §2
[9] = Ki value measured for the inhibition of copper dependent amine oxidase in bovine plasma; assay type: cell-free
Summary of the method: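 Bovine plasma amine oxidase, 36 µg/mL (0.2 µM), in 0.1 M phosphate buffer, pH 7.2. Benzylamine at 0.5, 2.5 and 5 mM, with no preincubation. Rate measured as benzaldehyde formed per minute at 37 °C. Apparent Ki taken from Dixon plots.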

Rattus norvegicus [10] = species on record: Rattus norvegicus; test: Brain mitochondrial activity measured at 0 min of incubation at 10 uM concentration; assay type: functional; summary of the method: as §2
[11] = Effect on plasma amine oxidase (0.1 uM) after 30 min of incubation at pH 7.2; assay type: cell-free; details: 0.5 h, read-out: I50
Summary of the method: (§3)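 Purified bovine plasma amine oxidase at 0.1 µM in 0.1 M phosphate buffer, pH 7.2, at 37 °C. Inhibitor added at zero time and preincubated. Saturating 3 mM benzylamine then added and benzaldehyde formation read at 250 nm (E = 12.500 M-1 cm-1). I50 is the concentration halving activity. Two experiments in duplicate.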

[12] = Effect on plasma amine oxidase (0.1 uM) after 15 min of incubation at pH 7.2; assay type: cell-free; details: 0.25 h, read-out: I50; summary of the method: as §3
[13] = Effect on plasma amine oxidase (0.1 uM) after 0 min of incubation at pH 7.2; assay type: cell-free; details: 0 h, read-out: I50; summary of the method: as §3
[14] = Effect on plasma amine oxidase (0.1 uM) after 60 min of incubation at pH 7.2; assay type: cell-free; details: 1 h, read-out: I50; summary of the method: as §3

Structure (SMILES)	IC50 [1]	Inhibition (Rattus norvegicus [2])	IC50 [3]	Inhibition (Rattus norvegicus [4])	Inhibition (Rattus norvegicus [5])	Inhibition (Rattus norvegicus [6])	Ki [7]	Inhibition (Rattus norvegicus [8])	Ki [9]	Inhibition (Rattus norvegicus [10])	IC50 [11]	IC50 [12]	IC50 [13]	IC50 [14]
NNC(=O)Cc1ccc(-n2cccc2)cc1	10 µM	9%	10 µM	4%	6%	0%	10 µM	2%	0.5 µM	0%				
NNC(=O)c1ccccc1-n1cccc1	100 µM	6%	100 µM	5%	0%	0%	250 µM	3%	300 µM	0%				
CC(C)=NNC(=O)Cc1ccc(-n2cccc2)cc1	10 µM	18%	50 µM	12%	0%	0%	10 µM	12%	0.8 µM	0%				
NNC(=O)c1ccncc1 [ISONIAZID]		22%		16%	19%	12%		16%		14%	10 µM	10 µM	100 µM	5 µM
Cc1ccc(C)n1-c1ccc(CC(=O)NN)cc1	50 µM	3%	100 µM	0%	2%	0%		0%	10 µM	0%				
NNC(=O)c1cccc(-n2cccc2)c1	100 µM	8%	100 µM	5%	0%	0%	110 µM	0%	85 µM	0%				
NNC(=O)c1ccc(-n2cccc2)cc1	50 µM	18%	200 µM	16%	0%	0%	100 µM	2%	80 µM	0%				
NNC(=O)Cc1cccc(-n2cccc2)c1	10 µM	15%	50 µM	3%	3%	0%	100 µM	0%	0.7 µM	2%				

Reference: ChEMBL document CHEMBL1124086, “Inhibition of copper-dependent amine oxidases by some hydrazides of pyrrol-1-ylbenzoic and pyrrol-1-ylphenylacetic acids” (J Med Chem, 1988)
